In the library only some 1.8% were active in any assay of this set; here they are far more common.
CHRM4 antagonist: antagonists of human muscarinic M4 receptor (CHRM4); P08173; inhibition, % at 3 µM; 360,000 tested, 0.73% active; AID 624125; CHO-hM4 cells, ACh EC80, Fluo-8 calcium fluorescence;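 active means inhibition above its plate's cutoff, the mean inhibition of sample wells plus 3 SD, cut at about 27% in these data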;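 further: 0% = acetylcholine EC80 with DMSO and 100% = DMSO without agonist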
Target sequence (P08173 whole entry, looked up): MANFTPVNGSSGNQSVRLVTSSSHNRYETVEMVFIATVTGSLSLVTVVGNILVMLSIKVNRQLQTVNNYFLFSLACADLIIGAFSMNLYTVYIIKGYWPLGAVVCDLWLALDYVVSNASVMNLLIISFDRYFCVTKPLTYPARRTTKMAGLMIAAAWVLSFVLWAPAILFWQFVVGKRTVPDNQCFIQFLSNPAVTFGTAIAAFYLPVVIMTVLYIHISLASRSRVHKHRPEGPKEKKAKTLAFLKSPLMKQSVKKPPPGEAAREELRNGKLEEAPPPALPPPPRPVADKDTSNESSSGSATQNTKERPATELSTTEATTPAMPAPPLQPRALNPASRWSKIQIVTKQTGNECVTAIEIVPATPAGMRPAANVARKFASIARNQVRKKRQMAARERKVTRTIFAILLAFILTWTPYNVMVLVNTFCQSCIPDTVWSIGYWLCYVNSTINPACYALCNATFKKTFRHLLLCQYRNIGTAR
M5 antag: CHRM5 antagonism in calcium assay; P08912; CHO-hM5 cells, Fluo-8 calcium fluorescence, ACh EC80; inhibition, % at 3 µM; 360,000 tested, 0.59% active;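 active means inhibition above a per-plate cutoff, the mean of that plate's test compounds plus 3 SD, cut at about 27% in these data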;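 further: 0% = acetylcholine EC80 with DMSO and 100% = DMSO without agonist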
CHRM4 agonist: CHRM4 agonism in calcium assay; CHO-K1 hM4/Gqi5, Fluo-8 calcium fluorescence; vehicle 0%, full acetylcholine response 100%; activation, % at 3 µM; 360,000 tested, 0.14% active;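 active means activation above the run mean over all test wells plus 3 SD, cut at about 32% in these data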;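 further: peak over basal fluorescence ratio per well then scaled between controls; 0% = DMSO wells and 100% = acetylcholine at EC100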
CHRM5 PAM: CHRM5 positive allosteric modulation | P08912 | activation, % at 3 µM | AID 624038 | CHO-K1 hM5, Fluo-8 calcium, ACh EC20 PAM; 0% = ACh EC20, 100% = ACh EC100 | 360,000 tested, 0.3% active;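 active means activation above the run cutoff, the mean activation of all test compounds plus 3 SD, cut at about 18% in these data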
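System: CHO-K1 cell line with stable human muscarinic M5 receptor expression | Also added: EC20 acetylcholine as agonist stimulus | Compound: One concentration, 3 µM final (nominal) | Timing: Fluo-8 loading 80 min at 37 °C plus 30 min room temperature | Measured by: Fluo-8 calcium dye fluorescence, kinetic read | Read-out basis: % activation, ACh-normalized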
M4 PAM: CHRM4 positive allosteric modulation | CHO-K1 hM4/Gqi5, Fluo-8 calcium fluorescence, ACh EC20; 0% = ACh EC20, 100% = maximal ACh | 360,000 tested, 0.4% active | P08173 | AID 624126 | activation, % at 3 µM;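 active means activation above its plate's cutoff, the mean activation of sample wells plus 3 SD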
CHRM5 agonist: CHRM5 agonism in calcium assay. AID 624037. 360,000 tested, 0.19% active. P08912. activation, % at 3 µM. CHO-K1 hM5 cells, Fluo-8 calcium fluorescence; 0% DMSO wells, 100% maximal acetylcholine response;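 active means activation above the run's mean over test compounds plus 3 SD, cut at about 23% in these data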;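 further: signal is peak over basal fluorescence ratio across the kinetic read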
Starred values were filed as active, the others as inactive; ! = not confirmed by another sample.

SMILES	CHRM4 antagonist	M5 antag	CHRM4 agonist	CHRM5 PAM	M4 PAM	CHRM5 agonist
CSCc1nnc(NC(=O)c2ccc(S(=O)(=O)N(C)C)cc2)o1	4.3	12.7	1.5	18.6*	13.6	0.0
CN(Cc1ccccc1)C1=CC(=[N+]2CCCCC2)CC(C)(C)C1	54.0*	25.2	4.5	-24.2	-39.3	-19.4
Cn1c(-c2ccc3c(c2)OCO3)cnc1NCc1ccc(Cl)cc1	14.3	2.7	1.0	-10.1	-28.4	-7.2
CCOC(=O)C1(Cc2ccccc2)CCN(Cc2cn(CC(=O)OC)c3ccccc23)CC1	-12.1	-0.9	4.1	3.1	19.8*	-5.1
Cc1sc2nc(C3CC3)nc(N3CCN(C(=O)c4ccccc4F)CC3)c2c1C	4.7	9.4	2.7	3.0	-3.6	-4.8
O=C1CCCCN1CCCC(=O)N1CCCC(Nc2ccccc2)C1 (stereo not given)	3.0	2.9	0.5	27.3*	4.6	8.4
O=C(CCC(=O)N1CCN(c2ccc(F)cc2)CC1)c1ccc(Cl)cc1	-7.7	2.6	6.8	-4.9	-4.7	1.2
Cc1ccc(OCCCCNC(C)(C)C)c([N+](=O)[O-])c1	-2.6	27.1*	3.1	-10.4	13.1	-5.2
O=C(CN1CCCC1)NCc1ccccc1	5.1	-2.8	0.9	5.2	-2.7	-1.4
CC(O)(c1ccc(F)c(F)c1)c1nc(-c2cnc3ccccc3c2)cs1 (stereo not given)	-7.8	4.0	6.0	-5.2	-0.8	0.5
O=C(Cc1n[nH]c(=O)c2ccccc12)OCC(=O)c1ccc2c(c1)OCCO2	-4.4	5.4	5.2	-5.8	6.5	2.8
Cc1ccc(Cn2nc(C)c(C(=O)NCC(c3ccc(F)cc3)N3CCOCC3)c2Cl)cc1 (stereo not given)	-0.3	4.5	10.9	-20.9	-5.4	1.6
C=CCSc1nsc(NC(=O)Nc2ccc(F)cc2)n1	13.6	32.9*	11.4	-21.3	-8.6	3.2
COc1ccccc1C(C)NCC(=O)NCc1ccc(C)cc1 (stereo not given)	-1.8	1.7	1.4	2.4	0.2	-7.8
O=C(COc1cccc(Cl)c1)NNC(=S)Nc1ccccc1	1.4	-4.6	1.4	-7.1	-0.5	-1.0
CC1=NNC(=O)/C1=C\c1cn(-c2ccccc2)nc1-c1ccccc1	39.2*	32.2*	11.7	5.7	-17.8	28.0*
CCCCn1c(N)c(N(CC(C)C)C(=O)CSc2nn(-c3ccc(F)cc3)c(=S)s2)c(=O)[nH]c1=O	-3.0	1.1	0.1	7.2	1.4	1.7
CC(C)C(=O)Nc1ccc2c(c1)nc(CCN1CCCCC1)n2C	14.0	6.9	0.0	-0.3	-8.0	-3.9
Cn1ccnc1C1CCCCN1Cc1nc(Cc2cccc(C(F)(F)F)c2)no1 (stereo not given)	38.6*	-4.7	2.8	-15.5	-21.3	-11.3
CN(Cc1ccccc1)C(=O)CN1CCN(C(c2ccccc2)c2ccccc2)CC1	50.0*	10.7	-0.4	-33.7	-26.9	-17.8
O=c1oc2ccccc2c2c1cnc1ccccc12	-12.2	-3.4	1.6	-1.3	4.5	-0.2
CC(C)C[C@@H](CN1CCC[C@H]1CN1C(=O)C(=O)NC[C@@H]1Cc1ccc(O)cc1)N1C[C@H](Cc2ccc(O)cc2)N(CC2CCCCCC2)C(=O)C1=O	-8.7	-3.9	0.2	3.9	12.1	-1.3
C=C(C)COc1ccc(-c2[nH]ncc2Oc2ccc(OC)cc2)c(O)c1	41.2*	6.9	-0.6	-5.5	-31.7	-3.6
CCCc1cc(=O)n2c([nH]c3ccccc32)c1C#N	-4.1	16.5	2.1	-12.6	7.8	30.7*
Cn1cc(C(=O)c2cccc(Cl)c2)cc1C#N	5.7	-2.7	5.7	1.0	26.3*	-2.0
SMILES	CHRM4 antagonist	M5 antag	CHRM4 agonist	CHRM5 PAM	M4 PAM	CHRM5 agonist
COC(=O)c1cc2c(ccn2-c2ccc(F)cc2)n1Cc1cccc(OC)c1	-0.3	-3.3	0.8	3.1	1.5	-0.6
Cc1c(O)cccc1C(=O)N[C@@H](CSc1ccccc1)[C@H](O)CN1C[C@H]2CCCC[C@H]2C[C@H]1C(=O)NC(C)(C)C	-3.2	84.7*!	44.0*!	-20.5	-13.8	97.5*!
CCN(CC)S(=O)(=O)c1ccc(C(=O)NCc2ccc3c(c2)cc(C)n3C)cc1	55.1*	-1.7	1.3	-1.8	-16.6	1.6
Cc1cc(C)c2nc(NNC(=O)c3ccc(S(=O)(=O)N4CCc5ccccc5C4)cc3)sc2c1	-7.0	2.0	7.7	-21.3	-4.7	59.3*
OC(c1ccccc1)(c1ccccc1)C1CCN(CCCOc2ccc(F)cc2)CC1	65.5*	55.5*	17.6	-24.3	-15.8	-3.7
CCOc1cccc(-c2c(C(=O)N/N=C/c3ccncc3)nnn2-c2nonc2N)c1	6.2	14.7	2.8	-5.7	1.8	-2.3
CN1C(=O)/C(=C/c2ccccc2OCc2ccc(F)cc2)N(C)C1=S	97.1*	77.4*	-1.4	-19.6	-37.8	-7.1
O=C(Nc1cccnc1Cl)C1CCCN(c2ncnc3c2nc2n3CCCCC2)C1 (stereo not given)	-35.1	-15.4	3.1	3.6	17.7*	-5.4
O=C(CN1CCOCC1)NNC(=S)Nc1ccccc1	3.2	-2.0	1.8	29.4*	12.1	9.2
CCN(CC)C(=O)c1cccc(-c2csc(C(NC(C)=O)c3ccc(F)c(F)c3)n2)c1 (stereo not given)	-6.0	5.2	1.8	-1.5	3.6	-0.3
CN1CCC=C(C(=O)N2c3ccccc3Sc3ccc(Cl)cc32)C1	86.1*	98.9*	2.4	-31.9	-58.8	-22.1
CSC1=NSC2=NC(=O)/C(=C/c3coc4ccc(O)cc4c3=O)C(=N)N12	20.2	28.1*	26.2	-4.9	-8.0	52.5*
CCOc1ccc(-c2c(C(=O)N/N=C/C3CCCCC3)nnn2-c2nonc2N)cc1	-6.3	3.4	3.6	4.0	-7.5	-1.4
Cc1cc(C(=O)CN2C(=O)CCC2=O)c(C)n1Cc1ccccc1	-12.0	-8.6	4.0	17.4	18.1*	3.9
Cc1ccc(NC(=O)C2C3CCC(O3)C2C(=O)O)c(Br)c1 (stereo not given)	-4.0	-5.3	0.6	18.6*	5.6	4.4
CCOC(=O)CSc1nc(NC#N)nc(N(CC)CC)n1	-12.7	-18.1	0.4	18.7*	1.8	0.3
O=C(Cc1ccccc1)N/N=C/c1cc(Br)c(Br)o1	-9.0	5.0	-0.9	-7.1	28.4*	0.8
CN(C)c1cccc(C(=O)OCC(=O)NC2CCCC2)c1	-3.6	-4.2	0.0	0.5	-1.9	-2.1
O=S(=O)(NC1CCCC1)c1ccc(S(=O)(=O)N2CCc3ccccc32)cc1	28.9*	29.4*	21.6	-14.7	-15.8	8.1
NC(=O)C[N+]1(CC#CC(O)(c2ccccc2)c2ccccc2)CCCC1	33.5*	34.3*	0.1	-20.0	-17.7	-9.7
CSc1ccccc1C(=O)C1CCCN(Cc2cnn(-c3ccccc3)c2)C1 (stereo not given)	-1.1	1.9	1.7	-6.9	-6.2	-10.4
CCOC(=O)/C(=C/c1ccc(OC(=O)c2ccccc2)cc1)C(C)=O	-1.4	-5.2	1.4	6.0	21.2*	-1.4
